Reference: ChEMBL document CHEMBL1122608, “Nitrogen bridgehead compounds. 44. New antiallergic 4H-pyrido[1,2-a]pyrimidin-4-ones. 4” (1984)

How the values were obtained:
Rattus norvegicus [1] = test: Antiallergic activity by passive cutaneous anaphylaxis test after intravenous administration.; type: functional; details: read-out: ID50 (the source's name)
Procedure, shortened: (§1)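 Adult female Sprague-Dawley rats (200 g, five per group) sensitized intradermally at two sites with rat reaginic anti-ovalbumin serum; after 48 h, challenged with chicken ovalbumin 20 mg/kg plus Evans blue 40 mg/kg. Compound iv at 32, 3.2, 0.32 µmol/kg at challenge. Dermal bluing area measured 30 min later; ≥3 doses, ID50 from dose-response regression; Student's t test.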

Rattus norvegicus [2] = test: Antiallergic activity was evaluated by passive cutaneous anaphylaxis test after intra venous administration; insoluble; type: functional, organism-based; procedure, shortened: as §1
Rattus norvegicus [3] = test: Inhibition of histamine release by 50% in rats after intra peritoneal administration; type: functional
Procedure, shortened: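 Male Sprague-Dawley rats (~250 g, six per group) passively sensitized ip with anti-ovalbumin reaginic serum, challenged 4 h later with ip ovalbumin 1 mg/rat; compound ip 30 s before antigen, ≥3 doses. Peritoneal fluid taken 3 min post-challenge, centrifuged at 150 g; histamine in supernatant measured fluorometrically (autoanalyzer). ID50 from dose-response regression curve; Student's t test.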

Rattus norvegicus [4] = test: Inhibition of Evans blue extravasation by 50% in rats after intra peritoneal administration; type: functional
Procedure, shortened: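 Male Sprague-Dawley rats (~250 g, six per group) sensitized ip with 1 mL anti-ovalbumin reaginic serum; 4 h later Evans blue iv, then ovalbumin 1 mg/rat ip in Tris buffer. Compound ip 30 s before challenge, ≥3 doses. Peritoneal fluid collected at 3 min; extravasated dye read at 615 nm. ID50 from dose-response regression; Student's t test.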

Compound | ED50 (Rattus norvegicus [1]) [µmol/kg] | further results
Cc1nc2n(c(=O)c1/C=C/C(=O)O)C(C)CC/C2=N\Nc1ccccc1 (centres undefined) | 0.29 | –
CC1CCC(/C=N/c2cccc(Br)c2)=C2NC=C(C(=O)O)C(=O)N21 (centres undefined) | – | ID50 (Rattus norvegicus [2]): Insoluble
CC1CC(/C=N/c2ccccc2)=C2NC=C(C(=O)O)C(=O)N21 (centres undefined) | 20.2 | –
CC1CCC(/C=N/c2ccccc2C(=O)O)=C2NC=C(C(=O)O)C(=O)N21 (centres undefined) | 1.11 | ID50 (Rattus norvegicus [3]): 10 nmol/kg; ID50 (Rattus norvegicus [4]): 140 nmol/kg
CCOC(=O)C1=CNC2=C(/C=N/c3ccccc3)CCC(C)N2C1=O (centres undefined) | – | ID50 (Rattus norvegicus [2]): Insoluble
C[C@H]1CC/C(=N\Nc2ccccc2)c2ncc(C(=O)O)c(=O)n21 | 0.3 | ID50 (Rattus norvegicus [3]): 1 nmol/kg; ID50 (Rattus norvegicus [4]): 5 nmol/kg
Cc1ccc(/N=C/C2=C3NC=C(C(=O)O)C(=O)N3C(C)CC2)cc1 (centres undefined) | 3.6 | –
CC1CCC(/C=N/c2ccc(CC(=O)O)cc2)=C2NC=C(C(=O)O)C(=O)N21 (centres undefined) | 5.8 | ID50 (Rattus norvegicus [3]): 110 nmol/kg; ID50 (Rattus norvegicus [4]): 280 nmol/kg
C[C@H]1CC/C(=N\Nc2ccccc2)c2ncc(/C=C/C(=O)O)c(=O)n21 | 0.15 | –
Cc1cccc(/N=C/C2=C3NC=C(C(=O)O)C(=O)N3[C@@H](C)CC2)c1 | 0.02 | –
O=C(O)c1cnc2n(c1=O)CCCC/C2=N\Nc1ccccc1 | 14.4 | –
C[C@@H]1CC/C(=N\Nc2ccccc2)c2ncc(/C=C/C(=O)O)c(=O)n21 | > 100 | –
O=C(O)C1=CNC2=C(/C=N/c3ccccc3)CCN2C1=O | 15.4 | –
CC1CCC(/C=N/c2ccc([N+](=O)[O-])cc2)=C2NC=C(C(=O)O)C(=O)N21 (centres undefined) | – | ID50 (Rattus norvegicus [2]): Insoluble
CC1CCC(/C=N/c2ccccc2)=C2NC=C(C(=O)O)C(=O)N21 (centres undefined) | – | ID50 (Rattus norvegicus [2]): Insoluble
CC1CCCc2ncc(C(=O)O)c(=O)n21 (centres undefined) | 240 | –
CC1CCN2C(=O)C(C(=O)O)=CNC2=C1/C=N/c1ccccc1 (centres undefined) | – | ID50 (Rattus norvegicus [2]): Insoluble
CCOc1cccc(/N=C/C2=C3NC=C(C(=O)O)C(=O)N3C(C)CC2)c1 (centres undefined) | – | ID50 (Rattus norvegicus [2]): Insoluble
CC1CCC(/C=N/c2ccc(Br)cc2)=C2NC=C(C(=O)O)C(=O)N21 (centres undefined) | – | ID50 (Rattus norvegicus [2]): Insoluble
CC1CC/C(=N\Nc2ccccc2)c2ncc(/C=C/C(=O)O)c(=O)n21 (centres undefined) | 0.27 | –
CC(=O)c1ccc(/N=C/C2=C3NC=C(C(=O)O)C(=O)N3C(C)CC2)cc1 (centres undefined) | 0.75 | –
CC1CCC(=NNc2ccccc2)c2ncc(C(=O)O)c(=O)n21 (centres undefined) | 0.6 | –
Cc1cccc(/N=C/C2=C3NC=C(C(=O)O)C(=O)N3[C@H](C)CC2)c1 | 66.9 | –
CC1CCC(/C=N/c2ccc(O)cc2)=C2NC=C(C(=O)O)C(=O)N21 (centres undefined) | 1.2 | –

Compound | ED50 (Rattus norvegicus [1]) [µmol/kg] | further results
CCOc1ccc(/N=C/C2=C3NC=C(C(=O)O)C(=O)N3C(C)CC2)cc1 (centres undefined) | 8.96 | –
C[C@@H]1CC/C(=N\Nc2ccccc2)c2ncc(C(=O)O)c(=O)n21 | 54.8 | –
CC1CCC(/C=N/c2cccnc2)=C2NC=C(C(=O)O)C(=O)N21 (centres undefined) | 2.4 | ID50 (Rattus norvegicus [3]): 100 nmol/kg; ID50 (Rattus norvegicus [4]): 360 nmol/kg
CC1CCC(/C=N/c2cccc(Cl)c2)=C2NC=C(C(=O)O)C(=O)N21 (centres undefined) | – | ID50 (Rattus norvegicus [2]): Insoluble
CCOC(=O)C1=CNC2=C(/C=N/c3ccccc3C(=O)O)CCC(C)N2C1=O (centres undefined) | 24.8 | –
CC1CCC(/C=N/c2ccc(C(=O)O)cc2)=C2NC=CC(=O)N21 (centres undefined) | > 100 | –
CC1CCC(/C=N/c2cccc(C(=O)O)c2)=C2NC=CC(=O)N21 (centres undefined) | > 100 | –
CC1CCC(/C=N/c2ccc3ccccc3c2)=C2NC=C(C(=O)O)C(=O)N21 (centres undefined) | – | ID50 (Rattus norvegicus [2]): Insoluble
CC1CC(/C=N/c2ccccc2C(=O)O)=C2NC=C(C(=O)O)C(=O)N2C1 (centres undefined) | 48.1 | –
O=C(O)C1=CNC2=C(/C=N/c3ccccc3C(=O)O)CCCCN2C1=O | 68.7 | –
COc1ccc(/N=C/C2=C3NC=C(C(=O)O)C(=O)N3C(C)CC2)cc1 (centres undefined) | – | ID50 (Rattus norvegicus [2]): Insoluble
CC1CCC(/C=N/c2ccc(C(F)(F)F)cc2)=C2NC=C(C(=O)O)C(=O)N21 (centres undefined) | > 100 | –
O=C([O-])c1cc(=O)c2c(OCC(O)COc3cccc4oc(C(=O)[O-])cc(=O)c34)cccc2o1.[Na+].[Na+] [CROMOLYN SODIUM] | 1 | ID50 (Rattus norvegicus [3]): 16 nmol/kg; ID50 (Rattus norvegicus [4]): 55 nmol/kg
CC1CCN2C(=O)C(C(=O)O)=CNC2=C1/C=N/c1ccccc1C(=O)O (centres undefined) | 100 | –
Cc1cccc(/N=C/C2=C3NC=C(C(=O)O)C(=O)N3C(C)CC2)c1 (centres undefined) | 0.8 | ID50 (Rattus norvegicus [3]): 2 nmol/kg; ID50 (Rattus norvegicus [4]): 130 nmol/kg
CC1CCC(/C=N/c2ccccc2O)=C2NC=C(C(=O)O)C(=O)N21 (centres undefined) | 4.11 | –
O=C(O)C1=CNC2=C(/C=N/c3ccccc3C(=O)O)CCCN2C1=O | 22.9 | –
CC1CCC(/C=N/c2ccccc2F)=C2NC=C(C(=O)O)C(=O)N21 (centres undefined) | 14.5 | –
CCOC(=O)C1=CNC2=C(/C=N/c3cccc(C(=O)O)c3)CCC(C)N2C1=O (centres undefined) | 100 | –
CC1CCC(/C=N/c2ccccc2)=C2NC(c3ccccc3)=C(/C=C/C(=O)O)C(=O)N21 (centres undefined) | – | ID50 (Rattus norvegicus [2]): Insoluble
CC1CCC(/C=N/c2ccc(Cl)cc2)=C2NC=C(C(=O)O)C(=O)N21 (centres undefined) | – | ID50 (Rattus norvegicus [2]): Insoluble
CC1CCC(/C=N/c2ccc(F)cc2)=C2NC=C(C(=O)O)C(=O)N21 (centres undefined) | 10.6 | –
CCOC(=O)C1=CNC2=C(/C=N/c3ccc(C(=O)O)cc3)CCC(C)N2C1=O (centres undefined) | 67.1 | –
